In experiment [1] the target is Human immunodeficiency virus type 1 protease (Human immunodeficiency virus 1, UniProt Q72874, Q7K). As to the kind of experiment: Inhibition of wild type HIV1 protease Q7K mutant. The gist of the method:
(§1)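 Protease desalted into 20 mM sodium acetate pH 5, about 50 nM apparent by A280. Preincubated with inhibitor in DMSO 20-30 min at room temperature. Buffer 0.1 M NaOAc, 1 M NaCl, 1 mM EDTA, 1 mM DTT, 2% DMSO, 1 mg/mL BSA, pH 4.7. Read 340/490 nm, 30 °C, ~10 min. Ki by nonlinear fit of initial velocity versus inhibitor concentration.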

Experiment [2] has as its target Human immunodeficiency virus type 1 protease (Human immunodeficiency virus 1, UniProt Q72874, G48V/I54V/L10I/L63P/V82A). As to the kind of experiment: Inhibition of HIV1 protease L10I/G48V/I54V/L63P/V82A mutant. The gist of the method:
as §1

Experiment [3] deals with Human immunodeficiency virus type 1 protease (Human immunodeficiency virus 1, UniProt Q72874, D30N/L63P/N88D). Briefly: Inhibition of HIV1 protease D30N/L63P/N88D mutant. In outline:
as §1

The target of experiment [4] is Human immunodeficiency virus type 1 protease (Human immunodeficiency virus 1, UniProt Q72874, A71V/G73S/I84V/L10I/L63P/L90M). As to the kind of experiment: Inhibition of HIV1 protease L10I/L63P/A71V/G73S/I84V/L90M mutant. In outline:
as §1

Take `CC(C)CN(C[C@@H](O)[C@H](Cc1ccccc1)NC(=O)[C@@H]1CN(c2ccccc2)C(=O)O1)S(=O)(=O)c1ccc(N)cc1`: the Ki in experiment [1] was 0.53 nM; in experiment [2], 2.08 nM; in experiment [3] it was 0.92 nM; in experiment [4], 10.3 nM.

In turn, `COc1ccc(S(=O)(=O)N(CC(C)C)C[C@@H](O)[C@H](Cc2ccccc2)NC(=O)[C@H]2CN(c3ccccc3)C(=O)O2)cc1` registered a Ki in experiment [1] of 10.7 nM.

With `COc1ccc(S(=O)(=O)N(CC(C)C)C[C@@H](O)[C@H](Cc2ccccc2)NC(=O)[C@@H]2CN(c3cccc(F)c3)C(=O)O2)cc1`, the Ki in experiment [1] came to 0.083 nM; in experiment [2] it was 3.56 nM; in experiment [3] it was 0.08 nM; in experiment [4], 4.94 nM.

Consider `COc1ccc(S(=O)(=O)N(CC(C)C)C[C@@H](O)[C@H](Cc2ccccc2)NC(=O)[C@@H]2CN(c3ccc(C(C)=O)cc3)C(=O)O2)cc1`, for which the Ki in experiment [2] worked out at 0.78 nM; in experiment [3], 0.179 nM; in experiment [4], 1.94 nM.

In experiment [1], `CC(C)CN(C[C@@H](O)[C@H](Cc1ccccc1)NC(=O)[C@@H]1CN(c2cccc(F)c2)C(=O)O1)S(=O)(=O)c1ccc(N)cc1` returned a Ki of 0.17 nM.

Compound `CC(=O)c1ccc(N2C[C@@H](C(=O)N[C@@H](Cc3ccccc3)[C@H](O)CN(CC(C)C)S(=O)(=O)c3ccc(N)cc3)OC2=O)cc1` yielded a Ki in experiment [1] of 0.184 nM.

As to `CC(C)CN(C[C@@H](O)[C@H](Cc1ccccc1)NC(=O)[C@@H]1CN(c2ccc(F)c(F)c2)C(=O)O1)S(=O)(=O)c1ccc2c(c1)OCO2`, the affinity in experiment [1], expressed as Ki, was 0.085 nM.

For `CC(=O)c1cccc(N2C[C@@H](C(=O)N[C@@H](Cc3ccccc3)[C@H](O)CN(CC(C)C)S(=O)(=O)c3ccc4c(c3)OCO4)OC2=O)c1`, the Ki is 0.006 nM in experiment [1], 0.72 nM in experiment [2], 0.235 nM in experiment [3] and 3.51 nM in experiment [4].

In experiment [1], `CC(=O)c1cccc(N2C[C@@H](C(=O)N[C@@H](Cc3ccccc3)[C@H](O)CN(CC(C)C)S(=O)(=O)c3ccc(OC(F)(F)F)cc3)OC2=O)c1` showed a Ki of 2 nM.

As to `COc1cccc(S(=O)(=O)N(Cc2cccs2)C[C@@H](O)[C@H](Cc2ccccc2)NC(=O)[C@@H]2CN(c3ccc(C(C)=O)cc3)C(=O)O2)c1`, in experiment [1], the Ki was determined as 29.5 nM.

In turn, `COc1ccc(S(=O)(=O)N(CC2CC2)C[C@@H](O)[C@H](Cc2ccccc2)NC(=O)[C@@H]2CN(c3ccc(C(C)=O)cc3)C(=O)O2)cc1` showed a Ki in experiment [1] of 0.8 nM.

As to `COc1cccc(S(=O)(=O)N(Cc2cccs2)C[C@@H](O)[C@H](Cc2ccccc2)NC(=O)[C@@H]2CN(c3cccc(F)c3)C(=O)O2)c1`, in experiment [1], affinity was put at a Ki of 189 nM.

As for `CC(=O)c1cccc(N2C[C@@H](C(=O)N[C@@H](Cc3ccccc3)[C@H](O)CN(CC(C)C)S(=O)(=O)c3ccc(N)cc3)OC2=O)c1`, the Ki in experiment [1] was 0.032 nM.

As for `CC(C)CN(C[C@@H](O)[C@H](Cc1ccccc1)NC(=O)[C@@H]1CN(c2cccc(F)c2)C(=O)O1)S(=O)(=O)c1ccc2c(c1)OCO2`, the Ki in experiment [1] turned out to be 0.107 nM.

For the compound `COc1ccc(S(=O)(=O)N(CC(C)C)C[C@@H](O)[C@H](Cc2ccccc2)NC(=O)[C@@H]2CN(c3cccc(F)c3)C(=O)O2)cc1F`, the Ki in experiment [1] came out at 0.07 nM.

For `COc1cccc(S(=O)(=O)N(CC(C)C)C[C@@H](O)[C@H](Cc2ccccc2)NC(=O)[C@@H]2CN(c3ccccc3)C(=O)O2)c1`, the Ki in experiment [1] came out at 3.8 nM.

The compound `COc1cccc(S(=O)(=O)N(Cc2cccs2)C[C@@H](O)[C@H](Cc2ccccc2)NC(=O)[C@@H]2CN(c3ccccc3)C(=O)O2)c1` registered a Ki in experiment [1] of 239 nM.

In experiment [1], `CC(=O)c1ccc(N2C[C@@H](C(=O)N[C@@H](Cc3ccccc3)[C@H](O)CN(Cc3cccs3)S(=O)(=O)c3cc(F)c(F)cc3F)OC2=O)cc1` had a Ki of 168 nM.

For the compound `CC(C)CN(C[C@@H](O)[C@H](Cc1ccccc1)NC(=O)[C@@H]1CN(c2cccc(C(F)(F)F)c2)C(=O)O1)S(=O)(=O)c1ccc2c(c1)OCO2`, in experiment [1], the Ki stood at 0.016 nM.

Take `CC(C)CN(C[C@@H](O)[C@H](Cc1ccccc1)NC(=O)[C@@H]1CN(c2ccc(F)c(F)c2)C(=O)O1)S(=O)(=O)c1ccc(N)cc1`: the Ki in experiment [1] worked out at 0.23 nM.

On to `CC(C)CN(C[C@@H](O)[C@H](Cc1ccccc1)NC(=O)[C@H]1CN(c2ccccc2)C(=O)O1)S(=O)(=O)c1ccc(N)cc1`, for which affinity in experiment [1] was put at a Ki of 37.4 nM.

With `O=C(N[C@@H](Cc1ccccc1)[C@H](O)CN(Cc1cccs1)S(=O)(=O)c1cc(F)c(F)cc1F)[C@@H]1CN(c2cccc(F)c2)C(=O)O1`, the Ki in experiment [1] amounted to 160 nM.

As to `COc1ccc(S(=O)(=O)N(CC(C)C)C[C@@H](O)[C@H](Cc2ccccc2)NC(=O)[C@@H]2CN(c3cccc(C(F)(F)F)c3)C(=O)O2)cc1`, the Ki in experiment [1] came to 0.006 nM.

Take `COc1ccc(S(=O)(=O)N(CC(C)C)C[C@@H](O)[C@H](Cc2ccccc2)NC(=O)[C@@H]2CN(c3ccccc3)C(=O)O2)cc1`: the affinity in experiment [1], expressed as Ki, was 0.1 nM.

On to `COc1ccc(S(=O)(=O)N(CC(C)C)C[C@@H](O)[C@H](Cc2ccccc2)NC(=O)[C@@H]2CN(c3ccc(F)c(F)c3)C(=O)O2)cc1`, for which the Ki in experiment [1] was determined as 0.066 nM; in experiment [2], 1.18 nM; in experiment [3] it was 0.152 nM; in experiment [4], 8.69 nM.

`COc1ccc(S(=O)(=O)N(CC(C)C)C[C@@H](O)[C@H](Cc2ccccc2)NC(=O)[C@@H]2CN(c3cccc(C(C)=O)c3)C(=O)O2)cc1`: the figures for the Ki in experiment [2], in experiment [3] and in experiment [4] were 0.16 nM, 0.039 nM and 3.36 nM, respectively.

For the compound `COc1ccc(S(=O)(=O)N(CC(C)C)C[C@@H](O)[C@H](Cc2ccccc2)NC(=O)[C@@H]2CN(c3cccc(OC)c3)C(=O)O2)cc1`, the affinity in experiment [1], expressed as Ki, was 0.045 nM.

In the case of `CC(C)CN(C[C@@H](O)[C@H](Cc1ccccc1)NC(=O)[C@@H]1CN(c2cccc(C(F)(F)F)c2)C(=O)O1)S(=O)(=O)c1ccc(N)cc1`, the Ki in experiment [1] was 0.042 nM; in experiment [2], 4.42 nM; in experiment [3], 0.36 nM; in experiment [4] it was 12.3 nM.

The compound `COc1ccc(S(=O)(=O)N(CC(C)C)C[C@@H](O)[C@H](Cc2ccccc2)NC(=O)[C@@H]2CN(c3ccc(C(C)=O)cc3)C(=O)O2)cc1F` registered a Ki in experiment [1] of 0.08 nM.

`CC(=O)c1ccc(N2C[C@@H](C(=O)N[C@@H](Cc3ccccc3)[C@H](O)CN(CC(C)C)S(=O)(=O)c3ccc4c(c3)OCO4)OC2=O)cc1` showed a Ki in experiment [1] of 0.016 nM.

For the compound `COc1ccc(S(=O)(=O)N(CC(C)C)C[C@@H](O)[C@H](Cc2ccccc2)NC(=O)[C@@H]2CN(c3cccc(C(F)(F)F)c3)C(=O)O2)cc1F`, the inhibitory constant (Ki) in experiment [1] was found to be 0.072 nM.

With `O=C(N[C@@H](Cc1ccccc1)[C@H](O)CN(Cc1cccs1)S(=O)(=O)c1cc(F)c(F)cc1F)[C@@H]1CN(c2ccccc2)C(=O)O1`, the Ki in experiment [1] is 170 nM.

Regarding `COc1ccc(S(=O)(=O)N(CC2CC2)C[C@@H](O)[C@H](Cc2ccccc2)NC(=O)[C@@H]2CN(c3cccc(F)c3)C(=O)O2)cc1`, the Ki in experiment [1] came to 0.257 nM.

As to `COc1ccc(S(=O)(=O)N(CC(C)C)C[C@@H](O)[C@H](Cc2ccccc2)NC(=O)[C@@H]2CN(c3ccc(F)c(F)c3)C(=O)O2)cc1F`, in experiment [1], affinity was put at a Ki of 0.343 nM.

Compound `CC(C)CN(C[C@@H](O)[C@H](Cc1ccccc1)NC(=O)[C@@H]1CN(c2cccc(C(F)(F)F)c2)C(=O)O1)S(=O)(=O)c1ccc(OC(F)(F)F)cc1` registered a Ki in experiment [1] of 10 nM.

For the compound `COc1cccc(S(=O)(=O)N(CC(C)C)C[C@@H](O)[C@H](Cc2ccccc2)NC(=O)[C@@H]2CN(c3ccc(C(C)=O)cc3)C(=O)O2)c1`, the Ki in experiment [1] stood at 0.84 nM.

As to `COc1ccc(S(=O)(=O)N(CC2CC2)C[C@@H](O)[C@H](Cc2ccccc2)NC(=O)[C@@H]2CN(c3ccc(F)c(F)c3)C(=O)O2)cc1`, affinity in experiment [1] was put at a Ki of 0.58 nM.

`COc1cccc(S(=O)(=O)N(CC2CCCO2)C[C@@H](O)[C@H](Cc2ccccc2)NC(=O)[C@@H]2CN(c3ccccc3)C(=O)O2)c1` (single isomer, unassigned) had a Ki in experiment [1] of 42 nM.

In experiment [1], `COc1cccc(S(=O)(=O)N(CC2CCCO2)C[C@@H](O)[C@H](Cc2ccccc2)NC(=O)[C@@H]2CN(c3cccc(F)c3)C(=O)O2)c1` (single isomer, unassigned) had a Ki of 150 nM.

Broadly, the Ki is a measure of affinity in units of concentration, obtained from inhibition or displacement. A low value points to a stronger hold on the target.

Source of the values: ChEMBL document CHEMBL1137295, “Discovery of HIV-1 protease inhibitors with picomolar affinities incorporating N-aryl-oxazolidinone-5-carboxamides as novel P2 ligands” (J Med Chem, 2006).
